Published values pooled from the literature.
Compare with care: the assays were run in different laboratories.
MAOA: Amine oxidase [flavin-containing] A (MAOA, Homo sapiens, UniProt P21397)
LDHA: L-lactate dehydrogenase A chain (LDHA, Homo sapiens, UniProt P00338)
PTPN1: Tyrosine-protein phosphatase non-receptor type 1 (PTPN1, Homo sapiens, UniProt P18031)
Acetylcholinesterase: Acetylcholinesterase (Bos taurus, UniProt P23795)
Integrin alpha-V/beta-3: Integrin alpha-V/beta-3 (Homo sapiens, UniProt P05106+P06756)

Compound | target | assay | setting | IC50 [µM]
COc1ccc(/C=C/C(=O)N2CCN(Cc3ccccc3)CC2)cc1OC | MAOA | enzyme activity, inhibitor, fluorescence | – | 63.2
C[C@@H]1C/C=C/CCCCC(=O)Cc2cc(O)cc(O)c2C(=O)O1 | Mitogen-activated protein kinase kinase kinase 7 (MAP3K7, Homo sapiens, UniProt O43318) | enzyme activity, inhibitor, ATP luminescence | – | > 10
Cc1ccc2nc(N3C(=O)C(O)=C(C(=O)OC(C)(C)C)C3c3ccc(-c4ccc(Cl)cc4)o3)sc2c1 (centres unmarked) | UDP-N-acetylglucosamine 1-carboxyvinyltransferase (murA, Escherichia coli K-12, UniProt P0A749) | enzyme activity, inhibitor | – | 4.5
O=c1cc(-c2ccc(O)c(O)c2)oc2cc(O[C@@H]3O[C@H](CO)[C@@H](O)[C@H](O)[C@H]3O[C@@H]3O[C@H](CO)[C@@H](O)[C@H](O)[C@H]3O)cc(O)c12 | LDHA | enzyme activity, inhibitor | pH 7.4 | 163
CCCCc1ccc(NS(=O)(=O)c2ccc3c4c(cccc24)C(=O)N3)cc1 | PTPN1 | enzyme activity, inhibitor | – | 59.4
COc1c(O[C@@H]2O[C@H](CO)[C@@H](O)[C@H](O)[C@H]2O)cc2oc(-c3ccc(O)cc3)cc(=O)c2c1O | LDHA | enzyme activity, inhibitor | pH 7.4 | 210
O=C(Nc1ccc([N+](=O)[O-])cc1[N+](=O)[O-])c1ccc2c(c1)OCO2 | MAOA | enzyme activity, inhibitor | – | 0.289
CNC(=O)Oc1cccc2c1OC(C)(C)O2 | Acetylcholinesterase | enzyme activity, inhibitor, Ellman | – | 0.195
CC(=O)N[C@@H](CS)C(=O)O | Angiotensin-converting enzyme 2 (ACE2, Homo sapiens, UniProt Q9BYF1) | enzyme activity, inhibitor, fluorescence | – | 173
CNC(=O)Oc1ccccc1OC(C)C | Acetylcholinesterase | enzyme activity, inhibitor, Ellman | – | 1.83
CC[C@H](C)[C@@H]([C@@H](CC(=O)N1CCC[C@H]1[C@H](OC)[C@@H](C)C(=O)N[C@H](C)[C@@H](O)c1ccccc1)OC)N(C)C(=O)[C@@H](NC(=O)[C@H](C(C)C)N(C)C(=O)OCc1ccc(NC(=O)[C@H](C)NC(=O)[C@@H](NC(=O)CCc2cn(CCOCCOCCOCCOCC(=O)NCc3ccc(CN4C(=O)[C@H]5CC(=O)N[C@H](C(=O)O)CC(=O)NCC(=O)N[C@@H](CCCNC(=N)N)C(=O)NC[C@H]4C(=O)N5)cc3)nn2)C(C)C)cc1)C(C)C | Integrin alpha-V/beta-3 | ligand displacement | – | 0.0362
CNC(=O)Oc1cccc2c1OC(C)(C)C2 | Acetylcholinesterase | enzyme activity, inhibitor, Ellman | – | 0.073
CN(C)CCCN1c2ccccc2Sc2ccccc21 | Histamine H2 receptor (HRH2, Homo sapiens, UniProt P25021) | ligand displacement, radioligand | – | 0.11
Nc1c(S(=O)(=O)O)cc(Nc2ccc(Nc3nc(Cl)nc(Nc4cccc(S(=O)(=O)O)c4)n3)c(S(=O)(=O)O)c2)c2c1C(=O)c1ccccc1C2=O | P2X purinoceptor 4 (P2RX4, Homo sapiens, UniProt Q99571) | calcium signal, antagonist | – | 3.49
O=c1c2ccccc2[se]n1-c1ccccc1 | Glutathione reductase, mitochondrial (GSR, Homo sapiens, UniProt P00390) | enzyme activity, inhibitor, absorbance | – | 21.5
CC(C)(C)OC(=O)N1CCN(C(=O)C(=O)CC(=O)c2cccc(OCc3ccccc3)c2)CC1 | PTPN1 | enzyme activity, inhibitor, absorbance | pH 7 | 39.5
COc1cc(Nc2ncc(F)c(Nc3ccc4c(n3)NC(=O)C(C)(C)O4)n2)cc(OC)c1OC | Cathepsin S (CTSS, Homo sapiens, UniProt P25774) | enzyme activity, inhibitor | – | 12.6
CC[C@H](C)[C@@H]([C@@H](CC(=O)N1CCC[C@H]1[C@H](OC)[C@@H](C)C(=O)N[C@H](C)[C@@H](O)c1ccccc1)OC)N(C)C(=O)[C@@H](NC(=O)[C@H](C(C)C)N(C)C(=O)CCc1cn(CCOCCOCCOCCOCC(=O)NCc2ccc(CN3C(=O)[C@H]4CC(=O)N[C@H](C(=O)O)CC(=O)NCC(=O)N[C@@H](CCCNC(=N)N)C(=O)NC[C@H]3C(=O)N4)cc2)nn1)C(C)C | Integrin alpha-V/beta-3 | ligand displacement | – | 0.0145
C#CCN(C)c1nc(NCCCCC2CCN(Cc3ccccc3)CC2)c(C#N)c(-c2ccccc2)c1C#N | MAOA | enzyme activity, inhibitor, fluorescence | – | 11.6
NC(Cc1ccc(C(F)(F)[P-](F)(F)(F)(F)F)cc1)C(=O)O (centres unmarked) | PTPN1 | enzyme activity, inhibitor | – | 122
